Assay results as given in ChEMBL document CHEMBL4627400, “Discovery of Dihydropyrrolo[1,2-a]pyrazin-3(4H)-one-Based Second-Generation GluN2C- and GluN2D-Selective Positive Allosteric Modulators (PAMs) of the N-Methyl-d-Aspartate (NMDA) Receptor” (J Med Chem, 2020).
pEC50: −log10 of the molar value.

Each compound was assayed against Ionotropic glutamate receptor NMDA 1/2D (Rattus norvegicus) (UniProt P35439+Q62645) (assay: Positive allosteric modulation of recombinant rat GluN1a/GluN2D receptor expressed in Xenopus laevis oocytes assessed as increase in glycine/L-glutamate-induced channel current at 30 uM by two-electrode voltage clamp method relative to control).
Assay type: cell-based; call rule not given here
How it was run: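 Oocytes expressing rat GluN1/GluN2C or GluN2D, held at −40 mV in HEPES-buffered Ba2+ solution, pH 7.4, 23 °C. […] Current given as percent of agonist-alone response. […] Doubling concentration is the concentration giving 2-fold response; reported as […] log. 6–19 oocytes from 2–3 frogs.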

SMILES	%max [%]
COc1cc2c(cc1OC)C(COc1ccccn1)N(C(=O)c1cccc(C(F)(F)F)c1)CC2 (stereo not given)	97
COc1cc2c(cc1OC)C(COC1CCOCC1)N(C(=O)c1cccc(C(F)(F)F)c1)CC2 (stereo not given)	95
COc1ccc(OCC2c3ccc(OC)cc3CC(=O)N2Cc2c[nH]nn2)cc1 (stereo not given)	98
COc1ccc(OCC2c3sc(C)nc3CCN2C(=O)c2cccc(Cl)c2)cc1 (stereo not given)	100
COc1ccc(OCC2c3ccc(OC(C)C)cc3CC(=O)N2Cc2cccc(F)c2)cc1 (stereo not given)	330
COc1ccc(OCC2c3cc(OC)c(OC)cc3CCN2C(=O)c2cccc(Cl)c2)s1 (stereo not given)	110
COc1cc2c(cc1OC)C(CO)N(C(=O)c1cccc(C(F)(F)F)c1)CC2 (stereo not given)	95
COc1ccc(OCC2c3occc3CCN2C(=O)c2cccc(Cl)c2)cc1 (stereo not given)	470
COc1ccc(OCC2c3sccc3CCN2C(=O)/C=C/C(F)(F)F)cc1 (stereo not given)	330
COc1ccc(OCC2c3ccc(OC)cc3CC(=O)N2Cc2cccc(Cl)c2)cc1 (stereo not given)	330
COc1ccc(OCC2c3sccc3CCN2C(=O)c2ccc(Cl)s2)cc1 (stereo not given)	400
COc1ccc(OCC2c3ccccc3CCN2C(=O)c2cccc(Cl)c2)cc1 (stereo not given)	300
COc1ccc(OCC2c3ccc(OC)cc3CC(=O)N2CCCC(F)(F)F)cc1 (stereo not given)	450
COc1ccc(OCC2c3ccc(OCC(C)C)cc3CC(=O)N2Cc2cccc(Cl)c2)cc1 (stereo not given)	370
COc1ccc(OCC2c3ccsc3CCN2C(=O)c2cccc(Cl)c2)cc1 (stereo not given)	340
CCCN1C(=O)Cc2cc(OC)ccc2C1COc1ccc(OC)cc1 (stereo not given)	94

The compounds below were run against Glutamate NMDA receptor; Grin1/Grin2a (Rattus norvegicus, UniProt P35439+Q00959) (assay: Positive allosteric modulation of recombinant rat GluN1a/GluN2A receptor expressed in Xenopus laevis oocytes assessed as increase in glycine/L-glutamate-induced channel current at 10 to 30 uM by two-electrode voltage clamp method relative to control).
Assay type: cell-based
How it was run: (§1)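 TEVC at −40 mV, 23 °C, in 90 NaCl/1 KCl/0.5 BaCl/0.005 EDTA/10 HEPES (mM), pH 7.4. Oocytes expressed rat GluN1/GluN2A or GluN1/GluN2B. […] Some GluN2A oocytes were BAPTA-loaded. 4–17 oocytes from 1–3 frogs.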

Glutamate NMDA receptor; Grin1/Grin2a, sequence (Q00959 whole entry, other chains not shown): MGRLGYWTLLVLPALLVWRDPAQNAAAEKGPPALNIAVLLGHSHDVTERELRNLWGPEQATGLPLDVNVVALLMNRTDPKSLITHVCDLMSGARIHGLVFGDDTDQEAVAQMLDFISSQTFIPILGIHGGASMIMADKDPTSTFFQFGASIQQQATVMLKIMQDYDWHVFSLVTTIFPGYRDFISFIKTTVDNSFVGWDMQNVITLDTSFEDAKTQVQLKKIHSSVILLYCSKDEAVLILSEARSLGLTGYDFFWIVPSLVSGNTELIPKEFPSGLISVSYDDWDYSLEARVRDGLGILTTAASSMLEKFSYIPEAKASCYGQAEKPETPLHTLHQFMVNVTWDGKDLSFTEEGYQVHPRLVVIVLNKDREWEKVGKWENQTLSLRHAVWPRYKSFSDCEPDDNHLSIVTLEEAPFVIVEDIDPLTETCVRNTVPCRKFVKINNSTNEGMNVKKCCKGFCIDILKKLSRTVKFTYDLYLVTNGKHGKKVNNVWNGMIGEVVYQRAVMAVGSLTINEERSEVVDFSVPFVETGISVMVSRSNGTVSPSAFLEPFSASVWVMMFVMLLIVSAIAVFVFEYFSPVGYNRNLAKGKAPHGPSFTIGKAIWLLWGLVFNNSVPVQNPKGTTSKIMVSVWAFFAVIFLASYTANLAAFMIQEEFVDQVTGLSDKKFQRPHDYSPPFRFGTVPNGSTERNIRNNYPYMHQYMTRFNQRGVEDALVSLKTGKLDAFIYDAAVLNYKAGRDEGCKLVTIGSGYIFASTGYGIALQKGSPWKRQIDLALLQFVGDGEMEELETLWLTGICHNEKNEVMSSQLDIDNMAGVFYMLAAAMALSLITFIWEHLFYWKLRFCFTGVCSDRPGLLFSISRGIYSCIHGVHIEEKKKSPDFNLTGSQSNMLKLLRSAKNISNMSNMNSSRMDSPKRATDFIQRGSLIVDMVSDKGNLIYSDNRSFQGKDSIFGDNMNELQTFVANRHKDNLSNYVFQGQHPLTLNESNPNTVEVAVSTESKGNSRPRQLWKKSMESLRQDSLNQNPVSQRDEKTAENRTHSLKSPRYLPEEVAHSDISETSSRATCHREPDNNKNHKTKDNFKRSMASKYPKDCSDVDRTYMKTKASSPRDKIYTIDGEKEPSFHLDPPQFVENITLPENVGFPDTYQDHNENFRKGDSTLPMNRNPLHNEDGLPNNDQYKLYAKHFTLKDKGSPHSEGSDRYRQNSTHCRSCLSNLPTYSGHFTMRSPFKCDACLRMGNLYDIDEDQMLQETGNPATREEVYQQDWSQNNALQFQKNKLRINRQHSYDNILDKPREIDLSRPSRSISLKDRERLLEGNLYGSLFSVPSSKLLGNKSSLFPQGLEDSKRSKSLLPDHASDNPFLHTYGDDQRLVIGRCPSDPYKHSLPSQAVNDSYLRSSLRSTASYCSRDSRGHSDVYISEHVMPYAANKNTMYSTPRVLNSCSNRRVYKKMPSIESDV

SMILES	Activity
COc1cc2c(cc1OC)C(COc1ccccn1)N(C(=O)c1cccc(C(F)(F)F)c1)CC2 (stereo not given)	Not Active
COc1cc2c(cc1OC)C(COC1CCOCC1)N(C(=O)c1cccc(C(F)(F)F)c1)CC2 (stereo not given)	Not Active
COc1ccc(OCC2c3ccc(OC)cc3CC(=O)N2Cc2c[nH]nn2)cc1 (stereo not given)	Not Active
COc1ccc(OCC2c3sc(C)nc3CCN2C(=O)c2cccc(Cl)c2)cc1 (stereo not given)	Not Active
COc1ccc(OCC2c3ccc(OC(C)C)cc3CC(=O)N2Cc2cccc(F)c2)cc1 (stereo not given)	130%
COc1ccc(OCC2c3ccc(OCC(C)C)cc3CCN2C(=O)c2cccc(Cl)c2)cc1 (stereo not given)	Not Active
COc1ccc(OCC2c3cc(OC)c(OC)cc3CCN2C(=O)c2cccc(Cl)c2)s1 (stereo not given)	Not Active
COc1cc2c(cc1OC)C(CO)N(C(=O)c1cccc(C(F)(F)F)c1)CC2 (stereo not given)	Not Active
COc1ccc(OCC2c3occc3CCN2C(=O)c2cccc(Cl)c2)cc1 (stereo not given)	Not Active
COc1ccc(OCC2c3sccc3CCN2C(=O)/C=C/C(F)(F)F)cc1 (stereo not given)	Not Active
COc1ccc(OCC2c3ccc(OC)cc3CC(=O)N2Cc2cccc(Cl)c2)cc1 (stereo not given)	Not Active
COc1ccc(OCC2c3ccc(OC(C)C)cc3CCN2C(=O)c2cccc(C(F)(F)F)c2)cc1 (stereo not given)	Not Active
COc1ccc(OCC2c3cc(OC)c(OC)cc3CCN2C(=O)c2cccc(C(F)(F)F)c2)cc1 (stereo not given)	Not Active
COc1ccc(OCC2c3sccc3CCN2C(=O)c2ccc(Cl)s2)cc1 (stereo not given)	Not Active
COc1ccc(OCC2c3ccccc3CCN2C(=O)c2cccc(Cl)c2)cc1 (stereo not given)	Not Active
COc1ccc(OCC2c3ccc(OC(C)C)cc3CCN2C(=O)c2cccc(F)c2)cc1 (stereo not given)	Not Active
COc1ccc(OCC2c3ccc(OC)cc3CC(=O)N2CCCC(F)(F)F)cc1 (stereo not given)	Not Active
COc1ccc(OCC2c3ccc(OCC(C)C)cc3CC(=O)N2Cc2cccc(Cl)c2)cc1 (stereo not given)	130%
COc1ccc(OCC2c3ccsc3CCN2C(=O)c2cccc(Cl)c2)cc1 (stereo not given)	Not Active
CCCN1C(=O)Cc2cc(OC)ccc2C1COc1ccc(OC)cc1 (stereo not given)	Not Active

These compounds were tested against Glutamate NMDA receptor; Grin1/Grin2c (Rattus norvegicus) (UniProt P35439+Q00961) (assay: Positive allosteric modulation of recombinant rat GluN1a/GluN2C receptor expressed in Xenopus laevis oocytes assessed as increase in glycine/L-glutamate-induced channel current at 30 uM by two-electrode voltage clamp method relative to control).
Assay type: cell-based
How it was run: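 Oocytes expressing rat GluN1/GluN2C or GluN2D, held at −40 mV in HEPES-buffered Ba2+ solution, pH 7.4, 23 °C. Current given as percent of agonist-alone response. Doubling concentration is the concentration giving 2-fold response; reported as […] log. 6–19 oocytes from 2–3 frogs.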

SMILES	%max [%]
COc1cc2c(cc1OC)C(COc1ccccn1)N(C(=O)c1cccc(C(F)(F)F)c1)CC2 (stereo not given)	96
COc1cc2c(cc1OC)C(COC1CCOCC1)N(C(=O)c1cccc(C(F)(F)F)c1)CC2 (stereo not given)	100
COc1ccc(OCC2c3ccc(OC)cc3CC(=O)N2Cc2c[nH]nn2)cc1 (stereo not given)	110
COc1ccc(OCC2c3sc(C)nc3CCN2C(=O)c2cccc(Cl)c2)cc1 (stereo not given)	100
COc1ccc(OCC2c3ccc(OC(C)C)cc3CC(=O)N2Cc2cccc(F)c2)cc1 (stereo not given)	320
COc1ccc(OCC2c3cc(OC)c(OC)cc3CCN2C(=O)c2cccc(Cl)c2)s1 (stereo not given)	100
COc1cc2c(cc1OC)C(CO)N(C(=O)c1cccc(C(F)(F)F)c1)CC2 (stereo not given)	98
COc1ccc(OCC2c3occc3CCN2C(=O)c2cccc(Cl)c2)cc1 (stereo not given)	340
COc1ccc(OCC2c3sccc3CCN2C(=O)/C=C/C(F)(F)F)cc1 (stereo not given)	290
COc1ccc(OCC2c3ccc(OC)cc3CC(=O)N2Cc2cccc(Cl)c2)cc1 (stereo not given)	270
COc1ccc(OCC2c3sccc3CCN2C(=O)c2ccc(Cl)s2)cc1 (stereo not given)	290
COc1ccc(OCC2c3ccccc3CCN2C(=O)c2cccc(Cl)c2)cc1 (stereo not given)	260
COc1ccc(OCC2c3ccc(OC)cc3CC(=O)N2CCCC(F)(F)F)cc1 (stereo not given)	290
COc1ccc(OCC2c3ccc(OCC(C)C)cc3CC(=O)N2Cc2cccc(Cl)c2)cc1 (stereo not given)	280
COc1ccc(OCC2c3ccsc3CCN2C(=O)c2cccc(Cl)c2)cc1 (stereo not given)	330
CCCN1C(=O)Cc2cc(OC)ccc2C1COc1ccc(OC)cc1 (stereo not given)	97

These compounds were tested against Ionotropic glutamate receptor NMDA 1/2D (Rattus norvegicus, UniProt P35439+Q62645).

SMILES	pEC50
COc1ccc(OCC2c3ccc(OC(C)C)cc3CC(=O)N2Cc2cccc(F)c2)cc1 (stereo not given)	5.70
COc1ccc(OCC2c3ccc(OCC(C)C)cc3CCN2C(=O)c2cccc(Cl)c2)cc1 (stereo not given)	5.90
COc1ccc(OCC2c3occc3CCN2C(=O)c2cccc(Cl)c2)cc1 (stereo not given)	5.10
COc1ccc(OCC2c3sccc3CCN2C(=O)/C=C/C(F)(F)F)cc1 (stereo not given)	4.80
COc1ccc(OCC2c3ccc(OC)cc3CC(=O)N2Cc2cccc(Cl)c2)cc1 (stereo not given)	5.60
COc1ccc(OCC2c3ccc(OC(C)C)cc3CCN2C(=O)c2cccc(C(F)(F)F)c2)cc1 (stereo not given)	5.60
COc1ccc(OCC2c3sccc3CCN2C(=O)c2ccc(Cl)s2)cc1 (stereo not given)	5.30
COc1ccc(OCC2c3ccccc3CCN2C(=O)c2cccc(Cl)c2)cc1 (stereo not given)	5.10
COc1ccc(OCC2c3ccc(OC(C)C)cc3CCN2C(=O)c2cccc(F)c2)cc1 (stereo not given)	5.10
COc1ccc(OCC2c3ccc(OC)cc3CC(=O)N2CCCC(F)(F)F)cc1 (stereo not given)	4.70
COc1ccc(OCC2c3ccc(OCC(C)C)cc3CC(=O)N2Cc2cccc(Cl)c2)cc1 (stereo not given)	6.20
COc1ccc(OCC2c3ccsc3CCN2C(=O)c2cccc(Cl)c2)cc1 (stereo not given)	5.30

What follows are compounds tested against Glutamate NMDA receptor; Grin1/Grin2b (Rattus norvegicus, UniProt P35439+Q00960) (assay: Positive allosteric modulation of recombinant rat GluN1a/GluN2B receptor expressed in Xenopus laevis oocytes assessed as increase in glycine/L-glutamate-induced channel current at 10 to 30 uM by two-electrode voltage clamp method relative to control).
Assay type: cell-based
How it was run: as §1

Glutamate NMDA receptor; Grin1/Grin2b, sequence (Q00960 whole entry, other chains not shown): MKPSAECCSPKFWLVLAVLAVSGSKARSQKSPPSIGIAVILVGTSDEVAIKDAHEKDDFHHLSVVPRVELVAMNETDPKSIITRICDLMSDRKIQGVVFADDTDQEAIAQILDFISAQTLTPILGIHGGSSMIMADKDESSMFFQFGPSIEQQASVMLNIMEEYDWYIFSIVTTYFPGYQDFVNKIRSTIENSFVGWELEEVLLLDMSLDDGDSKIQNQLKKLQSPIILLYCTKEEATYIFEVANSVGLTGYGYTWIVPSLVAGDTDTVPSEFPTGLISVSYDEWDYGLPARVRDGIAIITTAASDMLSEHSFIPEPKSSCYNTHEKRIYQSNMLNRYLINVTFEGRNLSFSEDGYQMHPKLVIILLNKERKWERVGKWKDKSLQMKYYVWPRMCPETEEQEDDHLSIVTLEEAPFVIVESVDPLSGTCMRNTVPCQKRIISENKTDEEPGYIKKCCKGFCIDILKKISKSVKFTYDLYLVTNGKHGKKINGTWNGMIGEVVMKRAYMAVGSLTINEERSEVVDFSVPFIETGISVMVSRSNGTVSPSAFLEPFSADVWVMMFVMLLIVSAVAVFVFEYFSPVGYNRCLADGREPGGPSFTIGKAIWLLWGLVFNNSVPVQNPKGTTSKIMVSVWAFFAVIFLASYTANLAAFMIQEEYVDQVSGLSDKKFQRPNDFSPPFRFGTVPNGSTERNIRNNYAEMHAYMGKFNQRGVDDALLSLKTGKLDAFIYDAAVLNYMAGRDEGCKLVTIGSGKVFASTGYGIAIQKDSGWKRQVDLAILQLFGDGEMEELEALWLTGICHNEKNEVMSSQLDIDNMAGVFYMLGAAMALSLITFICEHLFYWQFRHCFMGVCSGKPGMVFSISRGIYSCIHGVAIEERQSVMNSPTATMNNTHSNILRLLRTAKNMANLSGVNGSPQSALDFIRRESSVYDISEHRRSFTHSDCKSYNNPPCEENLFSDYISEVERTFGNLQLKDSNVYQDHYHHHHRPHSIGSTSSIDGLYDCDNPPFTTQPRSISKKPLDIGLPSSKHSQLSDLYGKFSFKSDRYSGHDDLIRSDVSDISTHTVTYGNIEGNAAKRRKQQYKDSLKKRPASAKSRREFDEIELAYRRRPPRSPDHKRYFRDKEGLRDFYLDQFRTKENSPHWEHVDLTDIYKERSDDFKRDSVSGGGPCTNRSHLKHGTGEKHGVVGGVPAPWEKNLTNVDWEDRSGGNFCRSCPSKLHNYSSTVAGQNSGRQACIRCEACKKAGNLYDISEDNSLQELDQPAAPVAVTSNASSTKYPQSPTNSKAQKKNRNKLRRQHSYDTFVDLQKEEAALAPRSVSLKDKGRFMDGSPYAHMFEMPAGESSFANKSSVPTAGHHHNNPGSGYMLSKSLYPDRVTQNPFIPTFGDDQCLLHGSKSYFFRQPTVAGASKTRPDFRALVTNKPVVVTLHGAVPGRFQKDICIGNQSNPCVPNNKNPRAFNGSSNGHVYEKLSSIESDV

SMILES	Activity
COc1cc2c(cc1OC)C(COc1ccccn1)N(C(=O)c1cccc(C(F)(F)F)c1)CC2 (stereo not given)	Not Active
COc1cc2c(cc1OC)C(COC1CCOCC1)N(C(=O)c1cccc(C(F)(F)F)c1)CC2 (stereo not given)	Not Active
COc1ccc(OCC2c3ccc(OC)cc3CC(=O)N2Cc2c[nH]nn2)cc1 (stereo not given)	Not Active
COc1ccc(OCC2c3sc(C)nc3CCN2C(=O)c2cccc(Cl)c2)cc1 (stereo not given)	Not Active
COc1ccc(OCC2c3ccc(OC(C)C)cc3CC(=O)N2Cc2cccc(F)c2)cc1 (stereo not given)	130%
COc1ccc(OCC2c3ccc(OCC(C)C)cc3CCN2C(=O)c2cccc(Cl)c2)cc1 (stereo not given)	Not Active
COc1ccc(OCC2c3cc(OC)c(OC)cc3CCN2C(=O)c2cccc(Cl)c2)s1 (stereo not given)	Not Active
COc1cc2c(cc1OC)C(CO)N(C(=O)c1cccc(C(F)(F)F)c1)CC2 (stereo not given)	Not Active
COc1ccc(OCC2c3occc3CCN2C(=O)c2cccc(Cl)c2)cc1 (stereo not given)	Not Active
COc1ccc(OCC2c3sccc3CCN2C(=O)/C=C/C(F)(F)F)cc1 (stereo not given)	Not Active
COc1ccc(OCC2c3ccc(OC)cc3CC(=O)N2Cc2cccc(Cl)c2)cc1 (stereo not given)	Not Active
COc1ccc(OCC2c3ccc(OC(C)C)cc3CCN2C(=O)c2cccc(C(F)(F)F)c2)cc1 (stereo not given)	Not Active
COc1ccc(OCC2c3cc(OC)c(OC)cc3CCN2C(=O)c2cccc(C(F)(F)F)c2)cc1 (stereo not given)	Not Active
COc1ccc(OCC2c3sccc3CCN2C(=O)c2ccc(Cl)s2)cc1 (stereo not given)	Not Active
COc1ccc(OCC2c3ccccc3CCN2C(=O)c2cccc(Cl)c2)cc1 (stereo not given)	Not Active
COc1ccc(OCC2c3ccc(OC(C)C)cc3CCN2C(=O)c2cccc(F)c2)cc1 (stereo not given)	Not Active
COc1ccc(OCC2c3ccc(OC)cc3CC(=O)N2CCCC(F)(F)F)cc1 (stereo not given)	Not Active
COc1ccc(OCC2c3ccc(OCC(C)C)cc3CC(=O)N2Cc2cccc(Cl)c2)cc1 (stereo not given)	130%
COc1ccc(OCC2c3ccsc3CCN2C(=O)c2cccc(Cl)c2)cc1 (stereo not given)	Not Active
CCCN1C(=O)Cc2cc(OC)ccc2C1COc1ccc(OC)cc1 (stereo not given)	Not Active

Each compound was assayed against Glutamate NMDA receptor; Grin1/Grin2c (Rattus norvegicus, UniProt P35439+Q00961).

SMILES	pEC50
COc1ccc(OCC2c3ccc(OC(C)C)cc3CC(=O)N2Cc2cccc(F)c2)cc1 (stereo not given)	6.00
COc1ccc(OCC2c3ccc(OCC(C)C)cc3CCN2C(=O)c2cccc(Cl)c2)cc1 (stereo not given)	6.00
COc1ccc(OCC2c3occc3CCN2C(=O)c2cccc(Cl)c2)cc1 (stereo not given)	5.20
COc1ccc(OCC2c3sccc3CCN2C(=O)/C=C/C(F)(F)F)cc1 (stereo not given)	4.90
COc1ccc(OCC2c3ccc(OC)cc3CC(=O)N2Cc2cccc(Cl)c2)cc1 (stereo not given)	5.70
COc1ccc(OCC2c3ccc(OC(C)C)cc3CCN2C(=O)c2cccc(C(F)(F)F)c2)cc1 (stereo not given)	5.80
COc1ccc(OCC2c3sccc3CCN2C(=O)c2ccc(Cl)s2)cc1 (stereo not given)	5.30
COc1ccc(OCC2c3ccccc3CCN2C(=O)c2cccc(Cl)c2)cc1 (stereo not given)	5.20
COc1ccc(OCC2c3ccc(OC)cc3CC(=O)N2CCCC(F)(F)F)cc1 (stereo not given)	5.10
COc1ccc(OCC2c3ccc(OCC(C)C)cc3CC(=O)N2Cc2cccc(Cl)c2)cc1 (stereo not given)	6.40
COc1ccc(OCC2c3ccsc3CCN2C(=O)c2cccc(Cl)c2)cc1 (stereo not given)	5.40
